In paper PMC8851253 (Heliyon, 2022):

Experiments:
[1] = In vitro cytotoxic activity, MTT assay; format: cell-based, human; conditions: human, U-937 cells, Cytotoxicity LC50, U-937 cells, MTT, ±SD (n = 3)
Procedure, shortened: (§1)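 Human U-937 macrophages in RPMI 1640/10% FBS are exposed to test compound from 200 to 0.19 µg/mL. MTT formazan is read as OD at 570 nm, with untreated cells as the viability control. Triplicate. LC50 comes from Probit linear regression of dose-response. Classes: LC50 <100 µM potentially cytotoxic, 100–<200 µM mildly cytotoxic, ≥200 µM noncytotoxic.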

[2] = tested on: intracellular amastigotes of L. panamensis; test: Anti-leishmanial activity, GFP flow cytometry in infected U-937 cells; format: cell-based, Leishmania panamensis; conditions: for EC50: Leishmania panamensis, U-937, 72 h, read-out: Anti-leishmanial EC50; for SI (anti-leishmanial): Selectivity index = LC50 (U-937)/EC50 (L. panamensis); for Anti-leishmanial activity class: L. panamensis
Procedure, shortened: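 L. panamensis GFP strain MHOM/CO/87/UA140 stationary promastigotes infect PMA-treated U-937 cells (3×10^5 cells/mL) at 15:1, 3 h at 34 °C, 5% CO2, then washed. At 24 h, test compound (50.0, 12.5, 3.1, 0.8 µg/mL) is added for 72 h at 37 °C. Flow cytometry at 488/525 nm over 10,000 events gives MFI, corrected with uninfected cells. Amphotericin B is the control. Triplicate, two experiments. SI = U-937 LC50/EC50.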

[3] = tested on: intracellular amastigotes of T. cruzi (Tulahuen strain); format: cell-based, Trypanosoma cruzi; conditions: for SI (anti-trypanosomal): Selectivity index = LC50 (U-937)/EC50 (T. cruzi); for EC50: Trypanosoma cruzi, TULAHUEN, U-937, 72 h, read-out: Anti-trypanosomal EC50
Procedure, shortened: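 T. cruzi Tulahuen (β-galactosidase-transfected) epimastigotes are grown 10 days at 26 °C. U-937 cells (2.5×10^4/100 µL, 0.16 µM PMA) are infected at 5:1 for 24 h at 37 °C, 5% CO2, RPMI/10% FBS, then washed. Six serial compound dilutions run for 72 h. CPRG 100 µM plus 0.1% NP-40 for 4 h, dark, then OD 570 nm, blank-subtracted. Benznidazole is the control. Triplicate, ≥2 experiments. SI = U-937 LC50/EC50.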

[4] = tested on: P. falciparum (3D7 strain); test: Anti-plasmodial activity, pLDH assay; format: cell-based, Plasmodium falciparum; conditions: for EC50: Plasmodium falciparum, 3D7, 72 h, read-out: Anti-plasmodial EC50; for SI (anti-plasmodial): Selectivity index = LC50 (U-937)/EC50 (P. falciparum)
Procedure, shortened: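 Asynchronous P. falciparum 3D7 at 0.5% parasitemia, 1% hematocrit in RPMI-1640/1% Albumax II is exposed to test compound at 100, 25, 3.125 and 0.78 µg/mL. Incubation is 72 h at 37 °C under 90% N2/5% CO2/5% O2. Freeze-thawed lysate goes into Malstat (pH 9.0) plus NBT/PES for 1 h in the dark. pLDH is read at 650 nm, blank-subtracted. Chloroquine is the control. SI = U-937 LC50/EC50.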

U-937 cells = test: In vitro cytotoxic activity, MTT assay; format: cell-based, human; conditions: for Degree of cytotoxicity: class by LC50 scale of b21
Procedure, shortened: as §1

C[C@@H]1[C@H](O)[C@@H](C)/C=C/C=C/C=C/C=C/C=C/C=C/C=C/[C@H](O[C@@H]2O[C@H](C)[C@@H](O)[C@H](N)[C@@H]2O)C[C@@H]2O[C@](O)(C[C@@H](O)C[C@@H](O)[C@H](O)CC[C@@H](O)C[C@@H](O)CC(=O)O[C@H]1C)C[C@H](O)[C@H]2C(=O)O [Amphotericin B, reference compound]
CC50 [1]: 32.6 ± 4 µM | EC50 [2]: 0.3 ± 0.1 µM | SI (anti-leishmanial) [2]: 108.67

O=C(Cn1ccnc1[N+](=O)[O-])NCc1ccccc1 [Benznidazole, reference compound]
SI (anti-trypanosomal) [3]: >13.83 | EC50 [3]: 14.5 ± 0.1 µM | CC50 [1]: > 200 µM

O=C(/C=C/c1ccccc1)c1ccccc1 [Chalcone, reference compound]
SI (anti-trypanosomal) [3]: 0.28 | EC50 [3]: 99.9 ± 39 µM | CC50 [1]: 27.9 ± 0.5 µM | EC50 [4]: 769 ± 72 µM | SI (anti-plasmodial) [4]: 0.04 | EC50 [2]: 15 ± 1.44 µM | SI (anti-leishmanial) [2]: 1.86

CCN(CC)CCCC(C)Nc1ccnc2cc(Cl)ccc12 (stereo not shown) [Chloroquine, reference compound]
CC50 [1]: 155 ± 5.2 µM | EC50 [4]: 3.3 ± 0.4 µM | SI (anti-plasmodial) [4]: 46.34

O=C(/C=C/c1ccccc1)c1cc2ccccc2oc1=O [Compound A1, 3-[(2E)-3-phenylprop-2-enoyl]-2H-chromen-2-one]
SI (anti-trypanosomal) [3]: 0.15 | EC50 [3]: 44.1 ± 4.2 µM | CC50 [1]: 6.7 ± 0.1 µM | EC50 [4]: 25.7 ± 3.5 µM | SI (anti-plasmodial) [4]: 0.26 | Anti-leishmanial activity class [2]: highly active (Compounds with EC50 ≤ 25 μM were considered highly active) | EC50 [2]: 3.7 ± 0.5 µM | SI (anti-leishmanial) [2]: 1.82

COc1cccc(/C=C/C(=O)c2cc3ccccc3oc2=O)c1 [Compound A2, 3-[(2E)-3-(3-methoxyphenyl)prop-2-enoyl]-2H-chromen-2-one]
SI (anti-trypanosomal) [3]: 0.20 | EC50 [3]: 28.4 ± 5.7 µM | CC50 [1]: 5.8 ± 0.1 µM | EC50 [4]: 23.3 ± 1.5 µM | SI (anti-plasmodial) [4]: 0.25 | EC50 [2]: 2.5 ± 0.2 µM | SI (anti-leishmanial) [2]: 2.31

COc1ccc(/C=C/C(=O)c2cc3ccccc3oc2=O)cc1 [Compound A3, 3-[(2E)-3-(4-methoxyphenyl)prop-2-enoyl]-2H-chromen-2-one]
SI (anti-trypanosomal) [3]: 0.03 | EC50 [3]: 327 ± 62.4 µM | CC50 [1]: 11.4 ± 2.3 µM | EC50 [4]: 38.7 ± 5.6 µM | SI (anti-plasmodial) [4]: 0.29 | EC50 [2]: > 6 µM | SI (anti-leishmanial) [2]: <1.89

Cc1cccc(/C=C/C(=O)c2cc3ccccc3oc2=O)c1 [Compound A4, 3-[(2E)-3-(3-methylphenyl)prop-2-enoyl]-2H-chromen-2-one]
SI (anti-trypanosomal) [3]: 0.11 | EC50 [3]: 50 ± 5.3 µM | CC50 [1]: 5.7 ± 0.1 µM | EC50 [4]: 35.3 ± 1.4 µM | SI (anti-plasmodial) [4]: 0.16 | Anti-leishmanial activity class [2]: highly active (Compounds with EC50 ≤ 25 μM were considered highly active) | EC50 [2]: 10.7 ± 5.7 µM | SI (anti-leishmanial) [2]: 0.53

O=C(/C=C/c1cccc(O)c1)c1cc2ccccc2oc1=O [Compound A5, 3-[(2E)-3-(3-hydroxyphenyl)prop-2-enoyl]-2H-chromen-2-one]
SI (anti-trypanosomal) [3]: 0.31 | EC50 [3]: 18.7 ± 2.4 µM | CC50 [1]: 5.9 ± 0.2 µM | EC50 [4]: 26.7 ± 3.6 µM | SI (anti-plasmodial) [4]: 0.22 | EC50 [2]: 2.1 ± 0.2 µM | SI (anti-leishmanial) [2]: 2.85

O=C(/C=C/c1ccc(O)cc1)c1cc2ccccc2oc1=O [Compound A6, 3-[(2E)-3-(4-hydroxyphenyl)prop-2-enoyl]-2H-chromen-2-one]
SI (anti-trypanosomal) [3]: 0.17 | EC50 [3]: 43.2 ± 6.4 µM | CC50 [1]: 7.5 ± 0.4 µM | EC50 [4]: 16.6 ± 0.9 µM | SI (anti-plasmodial) [4]: 0.45 | EC50 [2]: 8.2 ± 4 µM | SI (anti-leishmanial) [2]: 0.91

O=C(/C=C/c1cccc([N+](=O)[O-])c1)c1cc2ccccc2oc1=O [Compound A7, 3-[(2E)-3-(3-nitrophenyl)prop-2-enoyl]-2H-chromen-2-one]
SI (anti-trypanosomal) [3]: 0.23 | EC50 [3]: 496 ± 62 µM | CC50 [1]: 112 ± 10.6 µM | Degree of cytotoxicity (U-937 cells): mildly cytotoxic (100 ≤ LC50 < 200 μM) | EC50 [4]: 17.9 ± 1.7 µM | EC50 [2]: 64.7 ± 8.6 µM | SI (anti-leishmanial) [2]: 1.73

O=C(/C=C/c1ccc([N+](=O)[O-])cc1)c1cc2ccccc2oc1=O [Compound A8, 3-[(2E)-3-(4-nitrophenyl)prop-2-enoyl]-2H-chromen-2-one]
SI (anti-trypanosomal) [3]: 1.91 | EC50 [3]: 314 ± 19.9 µM | EC50 [4]: 18.4 ± 1 µM | EC50 [2]: 197 ± 76.9 µM | SI (anti-leishmanial) [2]: 3.05

O=C(/C=C/c1ccc(Cl)cc1)c1cc2ccccc2oc1=O [Compound A9, 3-[(2E)-3-(4-chlorophenyl)prop-2-enoyl]-2H-chromen-2-one]
SI (anti-trypanosomal) [3]: 0.83 | EC50 [3]: 52.1 ± 3.3 µM | CC50 [1]: 43.4 ± 3.9 µM | EC50 [4]: 18.9 ± 1.5 µM | EC50 [2]: 59.1 ± 12.7 µM | SI (anti-leishmanial) [2]: 0.73

O=C(/C=C/c1cccc(Br)c1)c1cc2ccccc2oc1=O [Compound A10, 3-[(2E)-3-(3-bromophenyl)prop-2-enoyl]-2H-chromen-2-one]
SI (anti-trypanosomal) [3]: 0.98 | EC50 [3]: 114 ± 8.5 µM | CC50 [1]: 112 ± 8.2 µM | Degree of cytotoxicity (U-937 cells): mildly cytotoxic (100 ≤ LC50 < 200 μM) | Toxicity class (U-937 cells; class by United Nations 2009 scale): moderately toxic (from 50 to 200 μM moderately toxic) | EC50 [4]: 19.6 ± 1.7 µM | EC50 [2]: 32.8 ± 3 µM

O=C(/C=C/c1ccc(Br)cc1)c1cc2ccccc2oc1=O [Compound A11, 3-[(2E)-3-(4-bromophenyl)prop-2-enoyl]-2H-chromen-2-one]
SI (anti-trypanosomal) [3]: 0.72 | EC50 [3]: 44.4 ± 3.5 µM | CC50 [1]: 32.1 ± 2.2 µM | EC50 [4]: 20.9 ± 1.2 µM | SI (anti-plasmodial) [4]: 1.54 | EC50 [2]: 31.4 ± 4.2 µM | SI (anti-leishmanial) [2]: 1.02

CCOc1cc(/C=C/C(=O)c2cc3ccccc3oc2=O)ccc1O [Compound A12, 3-[(2E)-3-(3-ethoxy-4-hydroxyphenyl)prop-2-enoyl]-2H-chromen-2-one]
SI (anti-trypanosomal) [3]: 0.21 | EC50 [3]: 41.2 ± 1.1 µM | CC50 [1]: 8.5 ± 1.6 µM | EC50 [4]: 15 ± 0.5 µM | SI (anti-plasmodial) [4]: 0.57 | EC50 [2]: 6.6 ± 1.3 µM | SI (anti-leishmanial) [2]: 1.29

O=C(/C=C/c1ccc2c(c1)OCO2)c1cc2ccccc2oc1=O [Compound A13, 3-[(2E)-3-(1,3-benzodioxol-5-yl)prop-2-enoyl]-2H-chromen-2-one]
SI (anti-trypanosomal) [3]: 0.30 | EC50 [3]: 129 ± 11 µM | CC50 [1]: 38 ± 3.4 µM | EC50 [4]: 15.2 ± 1.1 µM | EC50 [2]: > 20 µM | SI (anti-leishmanial) [2]: <1.90

O=c1ccc2ccccc2o1 [Coumarin, reference compound]
SI (anti-trypanosomal) [3]: <1.83 | EC50 [3]: > 7 µM | CC50 [1]: 12.9 ± 0.5 µM | EC50 [4]: 50.7 ± 5.7 µM | SI (anti-plasmodial) [4]: 0.25 | EC50 [2]: 64.4 ± 21.8 µM | SI (anti-leishmanial) [2]: 0.20
